# Screening results as filed in PubChem.
# UPR CHOP act = activators of apoptotic arm of unfolded protein response (CHOP). CHO-CHOP luciferase reporter, UPR activation, luminescence; percent of tunicamycin response over DMSO baseline. activation, % at 10 µM. 330,000 compounds, 0.34% hits;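 active means at 10 µM dose, activation of 40% or more, normalized to positive control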;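 further: 100% = tunicamycin at 10 µg/mL and 0% = DMSO alone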
#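 Dosing – one dose, 10 µM in 0.5% DMSO · System – CHO-CHOP cells, stable luciferase reporter of PERK-eIF2a-CHOP signalling · Input – 500 cells/well · Control set – tunicamycin 10 µg/mL final as positive, DMSO-only wells as negative · Timing – 6 h compound treatment, 37 °C · Measure – % activation vs tunicamycin · Technique – luminescence read with Steady-Glo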
# Exocytosis inh = lytic granule exocytosis inhibition; inhibition, % at 10 µM; TALL-104 LAMP-1 surface exposure, flow cytometry; cells stimulated with thapsigargin and PMA; 360,000 compounds, 0.66% hits;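 active means inhibition above about 55%, limit read from the data; inconclusive means no clear call, values can overlap the other calls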
# Mdm2 MdmX PPI = disrupts the human Mdm2-MdmX interaction | O15151+Q00987 | SaOS-2 split-luciferase Mdm2/MdmX complementation, luminescence | inhibition, % at 8 µM | 330,000 compounds, 3% hits;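 active means inhibition of at least 50% at 8 µM in the primary screen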
# ABHD5-PLIN5 inh = inhibitors of human ABHD5-perilipin-5 interaction; Q00G26+Q8WTS1; Split G. princeps luciferase complementation, luminescence, 4 h; inhibition, % at 4 µM; 360,000 compounds, 0.78% hits; AID 602281;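 active means inhibition above the mean inhibition across every tested compound plus 3 SD, cut at about 22% in these data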;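 further: 0% = DMSO only wells and the 100% control is not disclosed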
# XBP1 UPR activ = adaptive UPR (XBP1) activation. CHO-XBP1 luciferase reporter, IRE1-XBP1 UPR activation, luminescence; percent of tunicamycin response, DMSO as zero. activation, % at 20 µM. 330,000 compounds, 0.33% hits. AID 463104;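 active means versus positive control, 20 µM dose yields 30% or more activation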;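 further: 100% = tunicamycin at 10 µg/mL and 0% = DMSO only wells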
#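 Material: CHO cell line with stable XBP1 luciferase reporter; schedule: 16-18 h cell attachment at 37 °C, then 6 h compound exposure; signal: glow luminescence from Steady-Glo reagent; medium: serum-containing F12 medium, 10% FBS; benchmarks: tunicamycin 10 µg/mL and vehicle-only wells; read-out: percent activation relative to tunicamycin reference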
# ABHD5 PLIN5 conf = ABHD5-PLIN5 interaction inhibition, confirmed | shares compounds with ABHD5-PLIN5 inh | biochemical ABHD5-PLIN5 interaction, luminescence | inhibition, % at 4 µM | 2,200 compounds, 67% hits; in the data active means inhibition above about 23%;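 further: 0% = DMSO vehicle wells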
# HNF4 split-luc = active in HNF4 split-luciferase counter-screen for ABHD5-PLIN5 inhibitors | shares compounds with ABHD5-PLIN5 inh | HNF4 dimerization, luminescence, biochemical | inhibition, % at 4 µM | 2,200 compounds, 77% hits | AID 651674;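 active means mean inhibition across replicate wells exceeding the computed hit threshold, cut at about 13% in these data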;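 further: light from luciferase halves that rejoin when HNF4 fusion proteins dimerize; 0% = DMSO only wells and the 100% control is not given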
# Target sequence (P41235 whole entry, looked up, the tested form may be a part): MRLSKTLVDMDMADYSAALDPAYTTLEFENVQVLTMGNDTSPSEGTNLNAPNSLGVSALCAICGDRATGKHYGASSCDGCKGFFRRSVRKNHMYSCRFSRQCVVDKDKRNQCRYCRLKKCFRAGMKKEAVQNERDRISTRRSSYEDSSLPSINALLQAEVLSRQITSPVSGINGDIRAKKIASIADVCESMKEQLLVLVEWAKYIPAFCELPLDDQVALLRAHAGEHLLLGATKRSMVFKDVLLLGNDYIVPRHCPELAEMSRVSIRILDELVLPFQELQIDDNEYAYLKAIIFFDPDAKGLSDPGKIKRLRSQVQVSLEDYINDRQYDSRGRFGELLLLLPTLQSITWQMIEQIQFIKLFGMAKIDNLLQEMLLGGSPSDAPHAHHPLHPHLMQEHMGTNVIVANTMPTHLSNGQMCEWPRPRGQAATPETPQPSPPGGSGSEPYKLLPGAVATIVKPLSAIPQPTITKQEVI
# An asterisk follows results filed as active; u = inconclusive; x = no result shown. An excerpt weighted towards active compounds, which were near 4% of everything screened.
SMILES,UPR CHOP act,Exocytosis inh,Mdm2 MdmX PPI,ABHD5-PLIN5 inh,XBP1 UPR activ,ABHD5 PLIN5 conf,HNF4 split-luc
Cc1ccc(C2Nc3ccc4ccccc4c3C3=C2C(=O)CC(C)(C)C3)o1 (configuration not stated),5.3,-0.7,-7.1,29.6*,8.2,4.1,7.3
O=C(CSc1nnc(-c2cccnc2)n1Cc1ccco1)c1ccc2ccccc2c1,-1.3,-10.3,20.0,65.2*,-0.9,53.1*,75.9*
Cc1ccc(S(=O)(=O)N2CCC(C(=O)OCC(=O)N3CCCCC3C)CC2)cc1C (configuration not stated),-0.5,-4.8,13.7,3.9,-3.0,x,x
CC1(C(=O)Nc2cnc3ccccc3c2)CCN1Cc1ccc(-c2ccccc2)o1 (configuration not stated),x,u,x,65.0*,x,46.5*,69.7*
COc1cc(C(C[N+](=O)[O-])c2c(N)n(C)c(=O)n(C)c2=O)ccc1O (configuration not stated),3.1,-0.5,5.4,44.8*,3.7,36.9*,55.2*
COc1cc(C(=O)N/N=C(\c2ccccc2)c2ccccn2)cc(OC)c1OC,0.6,19.3,46.5,6.5,4.7,x,x
Cc1ccc(Cc2c(-c3ccco3)nc3c(C)cc(Br)cn23)cc1,x,35.5,x,63.7*,x,48.2*,65.9*
Clc1ccc(OCCN2CCOCC2)cc1Cl,-1.1,-1.3,5.1,5.0,-0.9,x,x
COCCn1c(-c2ccc(Br)cc2)csc1=Nc1cccnc1,-1.7,0.4,31.9,6.2,1.2,x,x
COc1cccc(N/C=C/C(=O)c2ccc(Br)cc2)c1,2.9,-2.0,-170.1,0.7,1.0,x,x
O=C(Nc1ccc(F)c(F)c1)c1ccc(-n2cncn2)c([N+](=O)[O-])c1,3.3,-7.2,-15.3,11.8,2.3,x,x
N#Cc1cc2c(=O)n3ccccc3nc2n(Cc2ccco2)c1=NC(=O)c1ccco1,1.5,4.0,-0.7,49.9*,0.4,7.5,25.9*
CCN(CC)CCC(c1ccc(N(C)C)cc1)c1c(OC)cc(OC)c2ccc(=O)oc12 (configuration not stated),-1.5,-2.1,-7.6,0.8,1.5,x,x
C[C@@H](O)CNC(=O)c1[nH]cnc1C(=O)Nc1ccc(CNC(=O)OC(C)(C)C)cc1,x,-0.3,x,0.1,x,x,x
CCOc1ccccc1C1N=C(c2ccc(OC)cc2)CC(c2ccccc2O)N1 (configuration not stated),8.0,16.0,-19.6,25.2*,10.6,56.9*,47.6*
CCCCCCCCN1C(=O)[C@H](CC(=O)NCc2ccc(C)o2)C[C@@]2(C(=O)OCC)CCC=C12,x,-0.3,x,31.0*,x,27.9*,15.8*
COC(=O)c1ccc2nc(-c3ccco3)c(Cc3ccc(OC)cc3C)n2c1,x,3.3,x,46.7*,x,72.2*,83.2*
N#C/C(=C\c1cccc(Br)c1)C(=O)N1CCCCC1,0.6,13.7,12.4,24.1*,-2.0,71.3*,53.4*
Fc1cccc(Cc2c(-c3ccco3)nc3c(Cl)cc(C(F)(F)F)cn23)c1,x,30.4,x,52.6*,x,69.9*,83.2*
O=C(CSc1nnc(COc2ccccc2)n1Cc1ccco1)NCc1ccco1,-1.1,2.4,9.7,37.0*,-0.4,44.1*,54.4*
Cc1nc(C(C)NC(=O)c2cc(COc3ccc(C)c(C)c3)on2)c(C)s1 (configuration not stated),7.5,-2.3,-96.7,29.2*,-1.6,2.5,10.1
Cc1ccc(C(=O)NC2CCN(C(=O)NCc3ccccc3)CC2)cc1,0.3,u,-17.0,2.4,0.3,x,x
Cc1ccc(NC2=C(Cl)C(=O)OC2NC(=O)c2ccccc2)cc1 (configuration not stated),-2.5,5.0,16.1,-6.1,-1.4,x,x
Cc1ccc(C(=O)N2CCN(c3ccc(NC(=O)c4cccnc4)cc3)CC2)cc1,-1.0,-0.6,20.4,1.9,-0.6,x,x
CC1CCN(S(=O)(=O)c2ccc(NC(=O)Cc3cccs3)cc2)CC1,0.1,-4.3,2.8,33.2*,-1.2,43.7*,1.3
SMILES,UPR CHOP act,Exocytosis inh,Mdm2 MdmX PPI,ABHD5-PLIN5 inh,XBP1 UPR activ,ABHD5 PLIN5 conf,HNF4 split-luc
Cn1cc(CN2CCC(C(=O)NC(c3ccc(F)cc3)c3ccc4ccccc4n3)CC2)c2ccccc21 (configuration not stated),x,37.2,x,23.6*,x,12.1,11.1
Cc1cc(NC(=O)CCC(=O)N(c2ccc(F)cc2)C(C(=O)NC2CCCC2)c2ccncc2)no1 (configuration not stated),1.3,-2.7,-11.7,5.0,-0.8,x,x
CCCCn1c(SCC(=O)NCc2ccco2)nnc1-c1ccoc1C,0.2,4.4,-4.8,24.2*,-3.1,54.6*,27.9*
Cc1ccc(C(=O)/C=C/c2cc(Br)cc(Br)c2O)o1,-1.2,-3.8,23.8,30.0*,-1.3,58.7*,24.9*
OCC[C@H]1C[C@H](O)[C@@H](O)[C@@]2(Cc3ccccc3O2)O1,-0.2,-4.7,-4.9,-8.0,0.9,x,x
CCOc1cc(/C=C\[N+](=O)[O-])ccc1OCC(=O)N1CCOCC1,28.7,7.2,-4.3,29.0*,-5.3,69.6*,69.9*
O=S(=O)(c1ccc2nc(-c3ccco3)c(-c3ccco3)nc2c1)N1CCOCC1,-0.1,-1.2,33.8,25.8*,-0.8,78.1*,62.2*
O=C(C=Cc1ccccc1)CC(c1ccccc1)N1CCOCC1 (configuration not stated),x,1.5,x,76.6*,x,99.6*,95.5*
COC(=O)c1ccc2nc(-c3ccco3)c(Cc3ccccc3C(F)(F)F)n2c1,x,49.4,x,52.1*,x,24.4*,66.4*
O=c1[nH]c(/C=C/c2ccc([N+](=O)[O-])cc2)c([N+](=O)[O-])c(=O)[nH]1,0.9,1.3,29.7,49.8*,-1.0,84.6*,79.2*
Cc1cc(C)c(C#N)c(Sc2nc(C)c([N+](=O)[O-])c(C)c2C#N)n1,x,-0.8,x,30.6*,x,35.8*,26.9*
CN(C)c1ccc(-c2[nH][nH]c(=O)c2NC(=O)c2ccccn2)cc1,x,0.0,x,59.6*,x,6.8,44.9*
Cc1csc(N(C(=O)c2cccc(S(=O)(=O)N3CCCC3)c2)c2ccccc2)n1,-0.8,3.0,19.4,-0.3,-1.0,x,x
CC(NC(=O)COC(=O)C1CCC1)c1ccccc1 (configuration not stated),-0.7,-4.5,-2.0,23.5*,0.2,4.1,1.1
Cc1ccccc1CN1C(=O)c2ccccc2S1(=O)=O,1.7,-9.8,27.6,-3.2,6.2,x,x
